In the array DNA melting data of Ke et al. (doi:10.1101/2024.01.08.574731) one finds folding enthalpy and Tm data, which are given here for 37 sequences.

Series [1] in a line: folding enthalpy; higher = less favourable; fluorescence melt of hairpins on a sequencing array, two-state fit. To be noted: sodium 0.088 M. In a few lines:
(§1)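 Folding enthalpy and melting temperature were estimated with bootstrapped two-state fits and combined across four replicates by inverse-variance weighting, with fitted temperatures raised by 9.35 °C to match UV melts. The data were Cy3 fluorescence of library hairpins, with annealed Cy3 and quencher oligos, on a sequenced MiSeq flow cell in 50 mM Na-HEPES pH 8.0, 25 mM NaCl, imaged in 2.5 °C steps up to 60 °C and normalised to pre-quench Cy3 and control constructs.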

Series [2] can be described thus: melting temperature; fluorescence melt of hairpins on a sequencing array, two-state fit, raised by 9.35 °C to match UV melts. The conditions noted are these: sodium 0.088 M. The essentials:
as §1

In the case of GTAGCCGAAAGGCCATAC ((((((....)))..))), the folding enthalpy in series [1] was -8.17 kcal/mol. For the same sequence, the Tm in series [2] came out at 22.3 °C.
The corresponding values for GTAGCCGAAAGGCCTTAC ((((((....)))..))) are -9.41 kcal/mol and 33.5 °C.
For GTAGCCGAAAGGCGATAC ((((((....)))..))), in series [1], the folding enthalpy was -9.43 kcal/mol. The Tm in series [2] worked out at 41.3 °C.
Turning to GTAGCCGAAAGGCTCTAC ((((((....)))..))), the folding enthalpy in series [1] is -8.79 kcal/mol. In addition, the Tm in series [2] was 38.6 °C.
Turning to GTAGCCGGAAACAGCTAC (((((.(....).))))), in series [1], the folding enthalpy was -22.2 kcal/mol. In addition, the Tm in series [2] turned out to be 43.4 °C.
On to GTAGCCGGAAACGGCCAC ((.((((....)))).)), for which, in series [1], the folding enthalpy was -10.2 kcal/mol. In addition, the Tm in series [2] was 39.5 °C.
Regarding GTAGCCGGAAACGGTTGC (.(.(((....))).).), the folding enthalpy in series [1] was -15.2 kcal/mol. Besides, in series [2], the Tm amounted to 36.4 °C.
The corresponding values for GTAGCGAAAGCTAC (((((....))))) are -25.8 kcal/mol and 68.7 °C.
GTAGCGCCGAAAGGCTAC (((..(((....)))))): the folding enthalpy in series [1] was -12.4 kcal/mol. Also, the Tm in series [2] turned out to be 36.3 °C.
For GTAGCGCGAAAGCGATAC (((.(((....))).))), in that order: -24.1 kcal/mol and 68 °C.
Regarding GTAGCGGGAAACCACTAC ((((.((....)).)))), the folding enthalpy in series [1] is -34.1 kcal/mol. For the same sequence, in series [2], the Tm came out at 42.2 °C.
For GTAGCTCGAAAGAGTAC (((.(((....)))))), in that order: -18.3 kcal/mol and 36.2 °C.
Regarding GTAGGACGAAAGTCATAC (((.(((....))).))), the folding enthalpy in series [1] is -28.1 kcal/mol. The Tm in series [2] is 52.5 °C.
With GTAGGCCGAAAGGCGTAC (((.(((....))).))), the folding enthalpy in series [1] was -26.5 kcal/mol. Further, the Tm in series [2] was determined as 62.4 °C.
For GTAGGCCGAAAGGCTAC (((.(((....)))))), in that order: -15.1 kcal/mol and 50.6 °C.
For GTAGGCGAAAGCCCGTAC ((((((....)))..))), in that order: -8.97 kcal/mol and 31.1 °C.
In the case of GTAGGCGAAAGCCGCTAC ((((((....)))..))), in series [1], the folding enthalpy was -8.76 kcal/mol. Besides, the Tm in series [2] was determined as 43.4 °C.
For GTAGGCGAAAGCCTTTAC ((((((....)))..))), in that order: -8.65 kcal/mol and 24.7 °C.
The corresponding values for GTAGGCGGAAACGCCCAC ((.((((....)))).)) are -10.2 kcal/mol and 41.1 °C.
As to GTAGGGACGAAAGTCTAC (((..(((....)))))), the folding enthalpy in series [1] was -12 kcal/mol. Further, in series [2], the Tm stood at 30 °C.
As for GTAGGGCCGAAAGGCTAC (((..(((....)))))), the folding enthalpy in series [1] is -9.3 kcal/mol. In series [2], the Tm was 35 °C.
The corresponding values for GTAGGGGGAAACCCCCAC ((.((((....)))).)) are -12.6 kcal/mol and 43.5 °C.
For GTAGGGGGAAACCCCTGC (.(((((....))))).), in that order: -21.9 kcal/mol and 53.2 °C.
Consider GTAGGGGGAAACTCCTGC (.(((.(....).))).), for which the folding enthalpy in series [1] was -20 kcal/mol. The Tm in series [2] was 35.5 °C.
As for GTAGTAACGAAAGTTTAC (((..(((....)))))), the folding enthalpy in series [1] is -9.07 kcal/mol. Moreover, the Tm in series [2] turned out to be 27.1 °C.
Regarding GTAGTACGAAAGTAATAC (((.(((....))).))), in series [1], the folding enthalpy was -28.9 kcal/mol. Further, the Tm in series [2] came to 43.2 °C.
Take GTAGTCGAAAGACAATAC ((((((....)))..))): in series [1], the folding enthalpy is -15.2 kcal/mol. Besides, the Tm in series [2] amounted to 28.3 °C.
In the case of GTAGTCGAAAGACCTTAC ((((((....)))..))), the folding enthalpy in series [1] was -14.1 kcal/mol. In addition, in series [2], the Tm was 29.4 °C.
For GTAGTCGAAAGACGCTAC ((((((....)))..))), in that order: -14.2 kcal/mol and 36.1 °C.
For GTAGTCGAAAGACGTTAC ((((((....)))..))), in that order: -12.2 kcal/mol and 35 °C.
With GTAGTCGCGAAAGCGTAC (((..(((....)))))), the folding enthalpy in series [1] was -8.28 kcal/mol. Moreover, the Tm in series [2] amounted to 32.9 °C.
On to GTAGTCGGAAACGATTAC (((.(((....))).))), for which the folding enthalpy in series [1] was -30.4 kcal/mol. Moreover, the Tm in series [2] was 44.1 °C.
With GTAGTCGGAAACGATTGC (.(.(((....))).).), the folding enthalpy in series [1] is -17.2 kcal/mol. For the same sequence, the Tm in series [2] stood at 31.2 °C.
On to GTAGTCGGAAACGGCTAC ((((.((....)).)))), for which the folding enthalpy in series [1] was -43.1 kcal/mol. Besides, the Tm in series [2] is 54.6 °C.
The corresponding values for GTAGTGCGAAAGCAGTAC (((.(((....))).))) are -31.2 kcal/mol and 58.2 °C.
For GTAGTGTCGAAAGACTAC (((..(((....)))))), in that order: -15.1 kcal/mol and 33.3 °C.
As to GTAGTTGCGAAAGCATAC (((..(((....)))))), the folding enthalpy in series [1] is -10.9 kcal/mol. Moreover, the Tm in series [2] was determined as 31.1 °C.
